Holding throughout (format): functional
The test system of one test is Streptococcus. Briefly: Antibacterial activity against Streptococcus group D after 18 to 24 hrs by disc diffusion method. A digest of the protocol: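 Kirby-Bauer disc diffusion: sterile 6 mm filter-paper discs impregnated with compound at 1.5, 1.1, 0.57, 0.28, 0.14 and 0.07 per mL. Discs showing zones were followed by broth dilution: doubling dilutions in 50% DMSO–H2O, inoculum to 0.5 McFarland, 37 °C for 18–24 h. MIC was the lowest dilution preventing visible turbidity. The initial solution (12.5% DMSO) was not scored.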
In general terms: Agar diffusion results depend on both activity and mobility in agar.

The next test has as its system Aspergillus fumigatus. The experiment in a line: Antifungal activity against Aspergillus fumigatus by disc diffusion method. A digest of the protocol:
(§1)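 Fungi were screened first by disc diffusion on corn meal agar, with M-3 broth susceptibility test medium. MIC was then determined by broth dilution.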

The next test concerns Talaromyces marneffei. The experiment in a line: Antifungal activity against Penicillium marneffei by disc diffusion method. A digest of the protocol: as §1
The test system of the next test is Candida albicans. Briefly: Antifungal activity against Candida albicans by disc diffusion method. A digest of the protocol: as §1
The test system of the next test is Cryptococcus neoformans. The experiment in a line: Antifungal activity against Cryptococcus neoformans by disc diffusion method. In a few lines:
as §1

The subject of a further test is Mucor. Briefly: Antifungal activity against Mucor sp. by disc diffusion method. A digest of the protocol:
as §1

These results are taken from ChEMBL document CHEMBL1140527, “Synthesis and antimicrobial activity of some novel nucleoside analogues of adenosine and 1,3-dideazaadenosine” (2007).

Usually MIC stands for the lowest concentration that inhibits growth of the organism. High values mean a need for much substance, low ones inhibition by little substance.

In brackets after ≈: the same amount, converted by molar mass.

For the molecule `Nc1cccc2c1ncn2[C@@H]1O[C@H](CSCCC(=O)O)[C@@H](O)[C@H]1O`, the MIC was 0.38 µM (≈ 0.134 µg/mL) in the test with Streptococcus; 0.75 µM (≈ 0.265 µg/mL) against Aspergillus fumigatus; 0.75 µM (≈ 0.265 µg/mL) against Talaromyces marneffei; 0.75 µM (≈ 0.265 µg/mL) in the test on Candida albicans; 0.75 µM (≈ 0.265 µg/mL) against Cryptococcus neoformans; 0.75 µM (≈ 0.265 µg/mL) against Mucor.

For the molecule `C=CCSC[C@H]1O[C@@H](n2c(CC)nc3c([N+](=O)[O-])cccc32)[C@H](O)[C@@H]1O`, the MIC against Aspergillus fumigatus, in the test on Talaromyces marneffei, against Candida albicans, with Cryptococcus neoformans and against Mucor was 2 µM (≈ 0.759 µg/mL) in each case.

As for `C=CCSC[C@H]1O[C@@H](n2cnc3c([N+](=O)[O-])cccc32)[C@H](O)[C@@H]1O`, the MIC with Streptococcus stood at 1.25 µM (≈ 0.439 µg/mL); in the test on Aspergillus fumigatus it was 0.38 µM (≈ 0.134 µg/mL); against Talaromyces marneffei, 0.38 µM (≈ 0.134 µg/mL); in the test with Candida albicans, 0.38 µM (≈ 0.134 µg/mL); against Cryptococcus neoformans, 0.38 µM (≈ 0.134 µg/mL); in the test on Mucor, 0.38 µM (≈ 0.134 µg/mL).

Take `Nc1ncnc2c1ncn2[C@@H]1O[C@H](CSCCC(=O)O)[C@@H](O)[C@H]1O`: the MIC with Streptococcus was 0.755 µM (≈ 0.268 µg/mL); in the test with Aspergillus fumigatus, 1.5 µM (≈ 0.533 µg/mL); with Talaromyces marneffei it was 1.5 µM (≈ 0.533 µg/mL); in the test on Candida albicans it was 1.5 µM (≈ 0.533 µg/mL); in the test on Cryptococcus neoformans, 1.5 µM (≈ 0.533 µg/mL); with Mucor, 1.5 µM (≈ 0.533 µg/mL).

On to `CCOC(=O)CCSC[C@H]1O[C@@H](n2cnc3c(N)cccc32)[C@H](O)[C@@H]1O`, for which the MIC is 0.19 µM (≈ 0.0725 µg/mL) against Streptococcus; 0.38 µM (≈ 0.145 µg/mL) against Aspergillus fumigatus; 0.38 µM (≈ 0.145 µg/mL) against Talaromyces marneffei; 0.38 µM (≈ 0.145 µg/mL) against Candida albicans; 0.38 µM (≈ 0.145 µg/mL) with Cryptococcus neoformans; 0.38 µM (≈ 0.145 µg/mL) in the test with Mucor.

For `OC(Cn1cncn1)(Cn1cncn1)c1ccc(F)cc1F` [FLUCONAZOLE], the MIC against Aspergillus fumigatus, against Talaromyces marneffei, with Candida albicans, in the test with Cryptococcus neoformans and against Mucor was 0.52 µM (≈ 0.159 µg/mL) each time.

Turning to `Clc1ccc(COC(Cn2ccnc2)c2ccc(Cl)cc2Cl)c(Cl)c1` (stereo not given) [MICONAZOLE], the MIC with Aspergillus fumigatus, against Talaromyces marneffei, with Candida albicans, against Cryptococcus neoformans and against Mucor was 0.77 µM (≈ 0.32 µg/mL) each time.

Molecule `CN[C@H](CC(C)C)C(=O)N[C@H]1C(=O)N[C@@H](CC(N)=O)C(=O)N[C@H]2C(=O)N[C@H]3C(=O)N[C@H](C(=O)N[C@H](C(=O)O)c4cc(O)cc(O)c4-c4cc3ccc4O)[C@H](O)c3ccc(c(Cl)c3)Oc3cc2cc(c3O[C@@H]2O[C@H](CO)[C@@H](O)[C@H](O)[C@H]2O[C@H]2C[C@](C)(N)[C@H](O)[C@H](C)O2)Oc2ccc(cc2Cl)[C@H]1O` [VANCOMYCIN] had an MIC in the test with Streptococcus of 0.78 µM (≈ 1.13 µg/mL).
